The term IC50 denotes the midpoint of a concentration-inhibition curve.

Here are results for 18 molecules from ChEMBL document CHEMBL4311948, “Exploring the Natural Piericidins as Anti-Renal Cell Carcinoma Agents Targeting Peroxiredoxin 1” (J Med Chem, 2019).

Some results are limits rather than exact numbers.

Test [1] has as its system ACHN. The test is described as follows: Cytotoxicity against human ACHN cells assessed as reduction in cell viability measured after 72 hrs by CCK8 assay. The test is classed as functional, cell-based. The gist of the method:
(§1)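 Cells were grown in 10% FBS medium: MEM for ACHN, RPMI1640 for OS-RC-2 and 786-O, DMEM for HK-2. They were seeded at 400–800 cells/well in 384-well plates and treated with a range of compound concentrations or solvent control, with sorafenib as positive control. After 72 h, CCK-8 absorbance was read at 450 nm in triplicate, and IC50 was taken from dose-response curves.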
On the technique in general: Tetrazolium dyes change colour on reduction, which living cells bring about.

A further test concerns OS-RC-2. The test is described as follows: Cytotoxicity against human OS-RC2 cells assessed as reduction in cell viability measured after 72 hrs by CCK8 assay. It counts as functional, cell-based. To be noted: OS-RC-2, 72 h. The procedure, abridged:
as §1

Another test deals with 786-0. Description: Cytotoxicity against human 786-O cells assessed as reduction in cell viability measured after 72 hrs by CCK8 assay. To be noted: 786-0, 72 h. It counts as functional, cell-based. The gist of the method:
as §1

A further test has as its system HK-2. Description: Cytotoxicity against human HK2 cells assessed as reduction in cell viability measured after 72 hrs by CCK8 assay. It counts as cell-based. To be noted: HK-2, 72 h. The procedure, abridged:
as §1

The test system of test [2] is ACHN. Description: Cytotoxicity against human ACHN cells harboring shPRDX1 gene assessed as reduction in cell viability measured after 72 hrs by CCK8 assay. It counts as functional, cell-based. The procedure, abridged: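 Transfectants were selected with puromycin (1 μg/mL), and knockdown was confirmed by immunoblot. Viability was read by CCK-8 after 72 h of compound exposure in 384-well plates at 400–800 cells/well in MEM with 10% FBS, and IC50 was taken from dose-response curves.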

Setting [3] is: Homo sapiens, ACHN, 72 h, read-out: IC50.

`C/C=C(\C)[C@H](O[C@@H]1O[C@H](CO)[C@@H](O)[C@H](O)[C@H]1O)[C@H](C)/C=C(\C)[C@@H](OC)[C@@H](O)C/C(C)=C/Cc1nc(OC)c(OC)c(O)c1C`: the IC50 in the test on ACHN [1] is 2.4 µM; in the test on OS-RC-2, > 100 µM; with 786-0, > 100 µM.

For the molecule `COc1nc(C/C=C(\C)C/C=C/C(C)=C/[C@@H](C)[C@@H](O[C@@H]2O[C@H](CO[C@H]3O[C@H](CO)[C@H](O)[C@H](O)[C@H]3O)[C@@H](O)[C@H](O)[C@H]2O)/C(C)=C/CO)c(C)c(O)c1OC`, the half-inhibitory concentration (IC50) with ACHN [1], in the test with OS-RC-2, with 786-0 and with HK-2 was > 100 µM each time.

On to `C/C=C(\C)[C@H](O[C@@H]1O[C@H](CO)[C@@H](O)[C@H](O)[C@H]1O)[C@H](C)/C=C/C=C/C/C(C)=C/Cc1nc(OC)c(OC)c(O)c1C`, for which the IC50 in the test on ACHN [1] stood at 0.31 µM; in the test on OS-RC-2, 2.6 µM; in the test with 786-0, 0.99 µM.

With `C/C=C(\C)[C@H](O[C@@H]1O[C@H](CO[C@H]2O[C@H](CO)[C@@H](O)[C@H](O)[C@H]2O)[C@@H](O)[C@H](O)[C@H]1O)[C@H](C)/C=C(C)/C=C/C/C(C)=C/Cc1nc(OC)c(OC)c(O)c1C`, the IC50 is 21 µM with ACHN [1], > 100 µM in the test with OS-RC-2, > 100 µM in the test with 786-0 and > 100 µM in the test with HK-2.

For `COc1nc(C/C=C(\C)C/C=C/C(C)=C/[C@@H](C)[C@@H](O[C@@H]2O[C@H](CO)[C@@H](O)[C@H](O)[C@H]2O)[C@@]2(C)O[C@@H]2C)c(C)c(O)c1OC`, the IC50 in the test with ACHN [1] was 2.8 µM; in the test on OS-RC-2 it was 30 µM; with 786-0, 19 µM.

Turning to `COc1nc(C/C=C(\C)C/C=C/C=C/[C@@H](C)[C@@H](O[C@@H]2O[C@H](CO)[C@@H](O)[C@H](O)[C@H]2O)/C(C)=C/CO)c(C)c(O)c1OC`, the IC50 in the test on ACHN [1] turned out to be 2.5 µM; in the test on OS-RC-2 it was 79 µM; in the test with 786-0, 28 µM.

As for `C/C=C(\C)[C@H](O[C@@H]1O[C@H](CO[C@H]2O[C@H](CO)[C@H](O)[C@H](O)[C@H]2O)[C@@H](O)[C@H](O)[C@H]1O)[C@H](C)/C=C(C)/C=C/C/C(C)=C/Cc1nc(OC)c(OC)c(O)c1C`, the IC50 was 4.5 µM in the test on ACHN [1]; > 100 µM in the test with OS-RC-2; > 100 µM in the test on 786-0; > 100 µM in the test with HK-2; 9 µM in the test with ACHN [2] (setting [3]).

With `C/C=C(\C)[C@H](O[C@@H]1O[C@H](CO)[C@@H](O)[C@H](O)[C@H]1O)[C@H](C)/C=C(C)/C=C/C/C(C)=C/Cc1nc(OC)c(OC)c(O[C@@H]2O[C@H](CO)[C@@H](O)[C@H](O)[C@H]2O)c1C`, the IC50 in the test with ACHN [1] is 28 µM; in the test with OS-RC-2, > 100 µM; in the test on 786-0, > 100 µM; in the test on HK-2, 1.1 µM.

Consider `COc1nc(C/C=C(\C)C[C@H](O)[C@H](OC)/C(C)=C/[C@@H](C)[C@@H](O[C@@H]2O[C@H](CO)[C@@H](O)[C@H](O)[C@H]2O)/C(C)=C/CO)c(C)c(O)c1OC`, for which the IC50 was 60 µM in the test with ACHN [1], > 100 µM in the test with OS-RC-2 and > 100 µM in the test with 786-0.

As to `COc1nc(C/C=C(\C)C/C(C)=C/C(C)=C/[C@@H](C)[C@@H](O)/C(C)=C/[C@](C)(O)[C@@H](C)O)c(C)c(O)c1OC`, the IC50 is 2.4 µM in the test with ACHN [1]; 5.3 µM in the test on OS-RC-2; > 100 µM in the test on 786-0; 44 µM in the test on HK-2; 8.2 µM with ACHN [2] (setting [3]).

For `COc1nc(C/C=C(\C)C/C(C)=C/C(C)=C/[C@@H](C)[C@@H](O)[C@]2(C)O[C@H]2C)c(C)c(O)c1OC`, the IC50 was > 100 µM with ACHN [1]; 22 µM in the test with OS-RC-2; > 100 µM in the test on 786-0; > 100 µM in the test with HK-2; > 100 µM in the test on ACHN [2] (setting [3]).

`C/C=C(\C)[C@H](O)[C@H](C)/C=C(C)/C=C(\C)C/C(C)=C/Cc1nc(OC)c(OC)c(O)c1C`: the IC50 in the test with ACHN [1] is 14 µM; with OS-RC-2, 17 µM; in the test with 786-0, 50 µM; in the test with HK-2, 45 µM; with ACHN [2] (setting [3]) it was 68 µM.

On to `COc1nc(C/C=C(\C)C/C=C/C(C)=C/[C@@H](C)[C@@H](O[C@@H]2O[C@H](CO[C@H]3O[C@H](CO)[C@@H](O)[C@H](O)[C@H]3O)[C@@H](O)[C@H](O)[C@H]2O)/C(C)=C/CO)c(C)c(O)c1OC`, for which the IC50 in the test on ACHN [1] is 23 µM; in the test on OS-RC-2 it was > 100 µM; in the test with 786-0 it was > 100 µM; in the test with HK-2, > 100 µM; in the test on ACHN [2] (setting [3]) it was 58 µM.

For `COc1nc(C/C=C(\C)C/C=C/C(C)=C/[C@@H](C)[C@@H](O[C@@H]2O[C@H](CO)[C@@H](O)[C@H](O)[C@H]2O)/C(C)=C/CO)c(C)c(O)c1OC`, the IC50 in the test on ACHN [1] is 7.21 µM; in the test with OS-RC-2 it was > 100 µM; in the test on 786-0, > 100 µM; in the test with HK-2, > 100 µM; in the test with ACHN [2] (achn) it was “Not Active”.

For the molecule `C/C=C(\C)C(=O)[C@H](C)/C=C(C)/C=C/C/C(C)=C/Cc1nc(OC)c(OC)c(O)c1C`, the IC50 was > 100 µM with ACHN [1], 22 µM with OS-RC-2, > 100 µM in the test on 786-0 and > 100 µM in the test on ACHN [2] (setting [3]).

On to `COc1nc(C/C=C(\C)C/C(C)=C/C(C)=C/[C@@H](C)[C@@H](O)/C(C)=C/[C@@](C)(O)[C@H](C)O)c(C)c(O)c1OC`, for which the IC50 with ACHN [1] was 3.8 µM; in the test on OS-RC-2 it was 4.1 µM; with 786-0, > 100 µM; with HK-2, 63 µM; in the test on ACHN [2] (setting [3]), 13 µM.

With `C/C=C/[C@H](O)[C@H](C)/C=C(C)/C=C/C/C(C)=C/Cc1nc(OC)c(OC)c(O)c1C`, the IC50 in the test with ACHN [1] is 4.1 µM; in the test on OS-RC-2, 11 µM; in the test on 786-0, > 100 µM; in the test on ACHN [2] (setting [3]), 11 µM.

In the case of `C/C=C(\C)[C@H](O[C@@H]1O[C@H](CO)[C@@H](O)[C@H](O)[C@H]1O)[C@H](C)/C=C(C)/C=C/C/C(C)=C/Cc1nc(OC)cc(O)c1C`, the results for the IC50 with ACHN [1], in the test on OS-RC-2 and in the test with 786-0 were 3.8 µM, 14 µM and 15 µM, respectively.
